Our source for the Activity, Ratio and IC50 values is ChEMBL document CHEMBL1129495, “Highly selective bradykinin agonists and antagonists with replacement of proline residues by N-methyl-D- and L-phenylalanine” (J Med Chem, 1996).

Square brackets hold non-standard residues; d marks the D form. Peptide text beside a SMILES is read from it. Phe(4-guanidino) = N=C(N)Nc1ccc(C[C@H](N)C(=O)O)cc1; 2Thi = N[C@@H](Cc1cccs1)C(=O)O; Aib = CC(C)(N)C(=O)O

The species entered for experiment [1] is Rattus norvegicus. Description: Agonistic activity against selectivity for smooth muscle contraction in rat uterus. It is filed as functional, Muscle tissue. Summed up: (§1)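 Uteri from female Wistar rats (180–200 g) given diethylstilbestrol 100 µg/kg sc 16 h before use. Distal horns held in de Jalon solution at 28 °C under 0.5 g resting tension, with isotonic contractions recorded. BK was dosed every 4 min and left in the bath 45 s. Agonist activity by Schild 4-point method, expressed as percent of BK activity.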

Experiment [2] is filed under the species Cavia porcellus. Description: Agonistic activity against selectivity for smooth muscle contraction in guinea pig ileum. Format: functional, Muscle tissue. Summed up:
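Isolated terminal ileum (1.5 cm) from guinea pigs fasted 16 h, in Tyrode at 37 °C. Isotonic contractions recorded under 0.5 g resting tension. Agonist activity measured by Schild 4-point method against BK doses of 1 and 2 nM, expressed as percent of BK activity.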

Experiment [3] can be described thus: Selectivity for rat uterus is expressed as the ratio RUT/GPI. It is filed as functional. Summed up: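 Ratio of agonist activity (percent of BK) in estrus rat uterus to that in guinea pig ileum, both from isotonic contraction assays using the Schild 4-point method.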
The species entered for experiment [4] is Cavia porcellus. Description: Antagonistic activity was evaluated in Guinea pig lung strip assay. Format: functional. Set-up: scale not given: the % may be the effect or the level left. The method in brief: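 Lower-lobe lung strips (2–3 mm) from guinea pigs (400–600 g) in Krebs–Henseleit at 37 °C under 1 g load, with isometric tension recorded. After 1 h equilibration, peptide was given 5 min before an ED50 dose of BK. Cumulative BK curves covered 0.01–10 µM. pA2 by the van Rossum method.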

The species entered for experiment [5] is Cavia porcellus. Description: Antagonistic activity was evaluated in Guinea pig ileum assay. Format: functional. Further details: scale not given: the % may be the effect or the level left. Summed up: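 Guinea pig terminal ileum in Tyrode at 37 °C under 0.5 g tension, isotonic recording. Analog added 5 min before a cumulative BK dose–response curve (maximum at 0.3 µM BK). pA2 is the negative log of the antagonist concentration that reduces the effect of a double BK dose to that of a single dose. Means of 3–7 determinations.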

The species entered for experiment [6] is Rattus norvegicus. Description: Agonistic activity was evaluated in Estrus Rat Uterus Assay. Format: functional. Summed up:
as §1

A short description of experiment [7]: Inhibitory activity against low affinity binding site of Bradykinin receptor in guinea pig ileum. Format: tissue-based. Conditions: Cavia porcellus. Summed up: (§2)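 Fresh rat myometrial or guinea pig ileum membranes (0.3–0.5 mg protein) incubated 30 min at 4 °C with 0.05 nM [3H]BK and increasing peptide concentrations. Buffer: 25 mM TES pH 6.8, 1 µM captopril, 1 mM DTE, bacitracin, BSA. Samples filtered on PEI-treated GF/C and counted. High- and low-affinity IC50s from Tobler–Engel analysis; duplicates.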

Experiment [8] is described as follows: Inhibitory activity against low affinity binding site of Bradykinin receptor in rat uterus membrane was reported. It is filed as cell membranes. The method in brief: as §2
Experiment [9] can be described thus: Inhibitory activity against high affinity binding site of Bradykinin receptor in rat uterus membrane was reported. It is filed as cell membranes. The method in brief: as §2
Experiment [10] is described as follows: Inhibitory activity against high affinity binding site of Bradykinin receptor in guinea pig ileum was reported. Format: tissue-based. Conditions: Cavia porcellus. The method in brief:
as §2

Turning to `CC[C@@H](C)[C@@H](N)C(=O)N[C@@H](CO)C(=O)N[C@@H](CCCN=C(N)N)C(=O)N1CCC[C@H]1C(=O)N1CCC[C@H]1C(=O)NCC(=O)N[C@@H](Cc1ccccc1)C(=O)N[C@@H](CO)C(=O)N1CCC[C@H]1C(=O)N[C@@H](Cc1ccccc1)C(=O)N[C@@H](CCCN=C(N)N)C(=O)O`, the Activity in the experiment listed under Rattus norvegicus [1] came out at 271%; in the experiment listed under Cavia porcellus [2] it was 11%. The Ratio in experiment [3] was determined as 25.
A word on the IC50: it is the point on the concentration scale where inhibition reaches its midpoint. Regarding `CN(C(=O)[C@H](CO)NC(=O)[C@H](Cc1ccccc1)NC(=O)CNC(=O)[C@@H]1CCCN1C(=O)[C@@H]1CCCN1C(=O)[C@@H](N)CCCN=C(N)N)[C@@H](Cc1ccccc1)C(=O)N[C@@H](Cc1ccccc1)C(=O)N[C@@H](CCCN=C(N)N)C(=O)O`, the figures for the Activity in the experiment listed under Cavia porcellus [4], in the experiment filed under Cavia porcellus [5] and in the experiment listed under Rattus norvegicus [6] were 0.1%, 0.03% and 0.2%, respectively. For the same molecule, the results for the IC50 in [7] and in experiment [8] were 0.7 µM and 0.5 µM, respectively.
Turning to `CN(C(=O)[C@@H]1CCCN1C(=O)[C@@H](N)CCCN=C(N)N)[C@H](Cc1ccccc1)C(=O)NCC(=O)N[C@@H](Cc1ccccc1)C(=O)N[C@@H](CO)C(=O)N1CCC[C@H]1C(=O)N[C@@H](Cc1ccccc1)C(=O)N[C@@H](CCCN=C(N)N)C(=O)O`, the Activity in the experiment listed under Cavia porcellus [4] is recorded as 0.03%; in the experiment filed under Cavia porcellus [5] it was 0.03%; in the experiment listed under Rattus norvegicus [6], 0.02%. For the same molecule, the IC50 in experiment [7] stood at 1.4 µM; in [8], 0.057 µM; in experiment [9] it was 0.0003 µM.
With `CN(C(=O)[C@H](CO)NC(=O)[C@H](Cc1ccccc1)NC(=O)CNC(=O)[C@@H]1C[C@@H](O)CN1C(=O)[C@@H]1CCCN1C(=O)[C@H](CCCN=C(N)N)NC(=O)[C@H](N)CCCN=C(N)N)[C@H](Cc1ccccc1)C(=O)N(C)[C@@H](Cc1ccccc1)C(=O)N[C@@H](CCCN=C(N)N)C(=O)O` [listing 1 of 2 here], the Activity in the experiment listed under Cavia porcellus [4] stood at 0.45%; in the experiment listed under Cavia porcellus [5], 0.01%; in the experiment listed under Rattus norvegicus [6] it was 40%. Also, the Ratio in experiment [3] is 4000.
With `N=C(N)Nc1ccc(C[C@H](NC(=O)[C@H](Cc2ccccc2)NC(=O)[C@@H]2CCCN2C(=O)[C@H](CO)NC(=O)[C@H](Cc2ccccc2)NC(=O)CNC(=O)[C@@H]2CCCN2C(=O)[C@@H]2CCCN2C(=O)[C@@H](N)Cc2ccc(NC(=N)N)cc2)C(=O)O)cc1` (H-[Phe(4-guanidino)]PPGFSPF[Phe(4-guanidino)]-OH), the Activity in the experiment listed under Rattus norvegicus [1] turned out to be 0.001%; in the experiment filed under Cavia porcellus [2], 2%. Besides, the Ratio in experiment [3] is recorded as 0.001.
For the molecule `NC(N)=NCCC[C@H](NC(=O)[C@H](Cc1cccs1)NC(=O)[C@@H]1CCCN1C(=O)[C@H](CO)NC(=O)[C@H](Cc1cccs1)NC(=O)CNC(=O)[C@@H]1CCCN1C(=O)[C@@H]1CCCN1C(=O)[C@@H](N)CCCN=C(N)N)C(=O)O` (H-RPPG[2Thi]SP[2Thi]R-OH), the Activity was found to be 1000% in the experiment listed under Rattus norvegicus [1] and 200% in the experiment filed under Cavia porcellus [2]. In experiment [3], the Ratio came to 5.
In the case of `CN(C(=O)[C@H](CO)NC(=O)[C@H](Cc1cccs1)NC(=O)CNC(=O)[C@@H]1C[C@@H](O)CN1C(=O)[C@@H]1CCCN1C(=O)[C@H](CCCN=C(N)N)NC(=O)[C@H](N)CCCN=C(N)N)[C@H](Cc1ccccc1)C(=O)N[C@@H](Cc1ccccc1)C(=O)N[C@@H](CCCN=C(N)N)C(=O)O`, the figures for the Activity in the experiment filed under Cavia porcellus [4], in the experiment listed under Cavia porcellus [5] and in the experiment filed under Rattus norvegicus [6] were 0.04%, 0.006% and 86%, respectively. Further, the Ratio in experiment [3] turned out to be 10000.
Turning to H-RPPGFSPFK-OH, the Activity in the experiment filed under Rattus norvegicus [1] worked out at 0.2%; in the experiment listed under Cavia porcellus [2], 20%. Also, the Ratio in experiment [3] was 0.01.
For the molecule `CC(C)(NC(=O)[C@@H](Cc1c[nH]c2ccccc12)NC(=O)[C@H](Cc1ccccc1)NC(=O)CNC(=O)[C@@H]1CCCN1C(=O)[C@@H]1CCCN1C(=O)[C@@H](N)CCCN=C(N)N)C(=O)N[C@@H](Cc1ccccc1)C(=O)N[C@@H](CCCN=C(N)N)C(=O)O`, the Activity worked out at 100% in the experiment listed under Rattus norvegicus [1] and 226% in the experiment listed under Cavia porcellus [2]. The Ratio in experiment [3] is 0.442.
For `CN(C(=O)[C@H](CO)NC(=O)[C@H](Cc1ccccc1)N(C)C(=O)CNC(=O)[C@@H]1C[C@@H](O)CN1C(=O)[C@@H]1CCCN1C(=O)[C@H](CCCN=C(N)N)NC(=O)[C@H](N)CCCN=C(N)N)[C@H](Cc1ccccc1)C(=O)N(C)[C@@H](Cc1ccccc1)C(=O)N[C@@H](CCCN=C(N)N)C(=O)O`, the Activity in the experiment listed under Cavia porcellus [4] was found to be 0.5%; in the experiment listed under Cavia porcellus [5], 0.005%; in the experiment filed under Rattus norvegicus [6] it was 15%. In [3], the Ratio amounted to 3000.
As to `CN(C(=O)[C@H](CO)NC(=O)[C@H](Cc1ccccc1)NC(=O)CNC(=O)[C@@H]1CCCN1C(=O)[C@@H]1CCCN1C(=O)[C@H](CCCN=C(N)N)NC(=O)[C@H](N)CCCN=C(N)N)[C@@H](Cc1ccccc1)C(=O)N[C@@H](Cc1ccccc1)C(=O)N[C@@H](CCCN=C(N)N)C(=O)O` [listing 1 of 2 here], the figures for the IC50 in experiment [7] and in [8] were 0.001 µM and 0.033 µM, respectively.
Consider `NC(N)=NCCC[C@@H](N)C(=O)N[C@@H](CCCN=C(N)N)C(=O)N1CCC[C@H]1C(=O)N1C[C@H](O)C[C@H]1C(=O)NCC(=O)N[C@@H](Cc1cccs1)C(=O)N[C@@H](CO)C(=O)N1CCC[C@H]1C(=O)N[C@@H](Cc1cccs1)C(=O)N[C@@H](CCCN=C(N)N)C(=O)O`, for which the results for the Activity in the experiment filed under Rattus norvegicus [1] and in the experiment listed under Cavia porcellus [2] were 237% and 7%, respectively. Besides, the Ratio in experiment [3] is reported as 30.
For `NC(N)=NCCC[C@H](NC(=O)[C@H](Cc1ccccc1)NC(=O)[C@@H](Cc1ccccc1)NC(=O)CNC(=O)[C@H](Cc1ccccc1)NC(=O)CNC(=O)[C@@H]1CCCN1C(=O)[C@@H]1CCCN1C(=O)[C@@H](N)CCCN=C(N)N)C(=O)O`, in that order: 31%, 0.3% and 100.
In the case of `CN(C(=O)[C@H](CO)NC(=O)[C@H](Cc1ccccc1)NC(=O)CNC(=O)[C@@H]1CCCN1C(=O)[C@@H]1CCCN1C(=O)[C@H](CCCN=C(N)N)NC(=O)[C@H](N)CCCN=C(N)N)[C@@H](Cc1ccccc1)C(=O)N[C@@H](Cc1ccccc1)C(=O)N[C@@H](CCCN=C(N)N)C(=O)O` [listing 2 of 2 here], the Activity is given as 0.08% in the experiment listed under Cavia porcellus [4], 0.07% in the experiment listed under Cavia porcellus [5] and 0.5% in the experiment listed under Rattus norvegicus [6].
For the molecule `CN(C(=O)[C@@H](N)CCCN=C(N)N)[C@H](Cc1ccccc1)C(=O)N1CCC[C@H]1C(=O)NCC(=O)N[C@@H](Cc1ccccc1)C(=O)N[C@@H](CO)C(=O)N1CCC[C@H]1C(=O)N[C@@H](Cc1ccccc1)C(=O)N[C@@H](CCCN=C(N)N)C(=O)O`, the figures for the Activity in the experiment listed under Cavia porcellus [4], in the experiment listed under Cavia porcellus [5] and in the experiment listed under Rattus norvegicus [6] were 0.05%, 0.15% and 0.15%, respectively. Further, the IC50 in [7] turned out to be 3.78 µM; in [8], 0.1 µM; in [10], 0.057 µM.
For `CN(C(=O)[C@H](CO)NC(=O)[C@H](Cc1ccccc1)NC(=O)CNC(=O)[C@@H]1C[C@@H](O)CN1C(=O)[C@@H]1CCCN1C(=O)[C@H](CCCN=C(N)N)NC(=O)[C@H](N)CCCN=C(N)N)[C@H](Cc1ccccc1)C(=O)N(C)[C@@H](Cc1ccccc1)C(=O)N[C@@H](CCCN=C(N)N)C(=O)O` [listing 2 of 2 here], the IC50 in experiment [7] stood at 0.033 µM; in experiment [8], 0.018 µM; in experiment [9], 0.00033 µM.
Turning to `CC(C)(NC(=O)[C@H](CO)NC(=O)[C@H](Cc1ccccc1)NC(=O)CNC(=O)[C@@H]1CCCN1C(=O)[C@@H]1CCCN1C(=O)[C@@H](N)CCCN=C(N)N)C(=O)N[C@@H](Cc1ccccc1)C(=O)N[C@@H](CCCN=C(N)N)C(=O)O` (H-RPPGFS[Aib]FR-OH), the Activity in the experiment listed under Rattus norvegicus [1] stood at 55%; in the experiment listed under Cavia porcellus [2], 418%. For the same molecule, the Ratio in experiment [3] worked out at 0.13.
For `NC(N)=NCCC[C@H](NC(=O)[C@H](Cc1cccs1)NC(=O)[C@@H]1CCCN1C(=O)[C@H](CO)NC(=O)[C@H](Cc1ccccc1)NC(=O)CNC(=O)[C@@H]1CCCN1C(=O)[C@@H]1CCCN1C(=O)[C@@H](N)CCCN=C(N)N)C(=O)O` (H-RPPGFSP[2Thi]R-OH), in that order: 500%, 40% and 13.
Taken in the same sequence, the figures for `CC(C)(NC(=O)[C@@H](Cc1ccccc1)NC(=O)[C@H](Cc1ccccc1)NC(=O)CNC(=O)[C@@H]1CCCN1C(=O)[C@@H]1CCCN1C(=O)[C@@H](N)CCCN=C(N)N)C(=O)N[C@@H](Cc1ccccc1)C(=O)N[C@@H](CCCN=C(N)N)C(=O)O` were 124%, 426% and 0.291.
For `CC(C)(NC(=O)[C@@H](Cc1ccc(Cl)cc1)NC(=O)C(Cc1ccccc1)NC(=O)CNC(=O)[C@@H]1CCCN1C(=O)[C@@H]1CCCN1C(=O)[C@@H](N)CCCN=C(N)N)C(=O)NC(Cc1ccccc1)C(=O)N[C@@H](CCCN=C(N)N)C(=O)O` (stereo in doubt), in that order: 97%, 321% and 0.3.
